SMILES strings stand for the structures. Calls of active or inactive are those of the source. The rule behind the calls is not given here.

Results on two compounds are retold here after ChEMBL document CHEMBL4400562, “Plumbagin Increases Paclitaxel-Induced Cell Death and Overcomes Paclitaxel Resistance in Breast Cancer Cells through ERK-Mediated Apoptosis Induction” (J Nat Prod, 2019).

Assay [1] concerns MCF7. The experiment in a line: Induction of apoptosis in human MCF7 cells at 1 nM after 24 hrs by Annexin V-phycoerythrin/7-AAD staining based flow cytometric analysis relative to control. The assay is classed as functional. A general note: In flow cytometry, cells or beads pass a laser one at a time.
In assay [2] the test system is BT-474. The experiment in a line: Induction of apoptosis in human BT474 cells at 2 nM after 24 hrs by Annexin V-phycoerythrin/7-AAD staining based flow cytometric analysis relative to control. The assay is classed as functional.
The test system of assay [3] is MDA-MB-468. The experiment in a line: Induction of apoptosis in human MDA-MB-468 cells at 1 nM after 24 hrs by Annexin V-phycoerythrin/7-AAD staining based flow cytometric analysis relative to control. It counts as functional.
Assay [4] relates to MDA-MB-468. In words: Synergistic cytotoxicity against human MDA-MB-468 cells assessed as combination index at 0.5 to 2 uM after 24 hrs in presence of 5 to 20 nM of paclitaxel by MTT assay. It counts as functional. An outline of the steps:
(§1)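 The Chou–Talalay median-effect method was applied to 24 h MTT viability data. Five fixed-ratio plumbagin (μM)/paclitaxel (nM) combinations were used: for MCF-7 1/0.5, 2/1, 3/3, 4/5, 5/10. Cell-line-specific series were used for BT474 and MDA-MB-468. Single agents were run in parallel. CI was computed at several effect levels.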

Assay [5] relates to BT-474. In words: Synergistic cytotoxicity against human BT474 cells assessed as combination index at 1 to 5 uM after 24 hrs in presence of 0.1 to 20 nM of paclitaxel by MTT assay. The assay is classed as functional. The method in brief: as §1
For assay [6], the system named is MCF7. The experiment in a line: Synergistic cytotoxicity against human MCF7 cells assessed as combination index at 1 to 5 uM after 24 hrs in presence of 0.5 to 10 nM of paclitaxel by MTT assay. The assay is classed as functional. An outline of the steps:
as §1
Background: Formazan colour is commonly taken as a measure of viable cells.

Assay [7] concerns MCF7. The experiment in a line: Induction of apoptosis in human MCF7 cells up to 3 uM after 24 hrs in presence of 1 nM of paclitaxel by Annexin V-phycoerythrin/7-AAD staining based flow cytometric analysis relative to control. The assay is classed as functional. An outline of the steps:
(§2)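 Cells were treated for 24 h with single agents or combinations, then washed in annexin-binding buffer and stained with annexin V-PE and 7-AAD for 30 min at 15 °C in the dark. Apoptotic fraction was read by flow cytometry. DMSO was 0.5% final. Data from at least three independent experiments, one-way ANOVA with Tukey's test.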

Assay [8] has as its system BT-474. The experiment in a line: Induction of apoptosis in human BT474 cells up to 2.5 uM after 24 hrs in presence of 2 nM of paclitaxel by Annexin V-phycoerythrin/7-AAD staining based flow cytometric analysis relative to control. The assay is classed as functional. An outline of the steps: as §2
For assay [9], the system named is MCF7. The experiment in a line: Induction of apoptosis in human MCF7 cells pre-treated with ERK1/2 siRNA at 2 uM in presence of 1 nM paclitaxel by Annexin V-phycoerythrin/7-AAD staining based flow cytometric analysis relative to control. It counts as functional, cell-based. The method in brief: (§3)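 Cells were transiently transfected for 24 h with ERK1 and ERK2 siRNA (0.5 μg) or scrambled control siRNA, with knockdown checked by Western blot. Cells were then treated for 24 h with the combination, stained with annexin V-PE and 7-AAD, and analysed by flow cytometry. Apoptosis was compared against control-siRNA cells.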

For assay [10], the system named is MDA-MB-468. The experiment in a line: Induction of apoptosis in human MDA-MB-468 cells at 0.2 uM after 24 hrs in presence of 1 nM of paclitaxel by Annexin V-phycoerythrin/7-AAD staining based flow cytometric analysis relative to control. It counts as functional. The method in brief: as §2
Assay [11] has as its system MDA-MB-468. The experiment in a line: Induction of apoptosis in human MDA-MB-468 cells at 0.5 uM after 24 hrs in presence of 1 nM of paclitaxel by Annexin V-phycoerythrin/7-AAD staining based flow cytometric analysis relative to control. It counts as functional. The method in brief:
as §2

Assay [12] has as its target T1, Mitogen-activated protein kinase; ERK1/ERK2 (Homo sapiens) (UniProt P27361+P28482). In words: Inhibition of ERK1/2 in human MCF7 cells assessed as reduction in EGF-induced phosphorylation of ERK1/2 level up to 1 uM preincubated for 24 hrs followed by EGF addition and measured after 30 mins by Western blot analysis. The assay is classed as cell-based. For orientation: In western blotting, separated proteins are transferred to a membrane and probed.

The target in assay [13] is T1, Mitogen-activated protein kinase; ERK1/ERK2 (Homo sapiens). The experiment in a line: Inhibition of ERK1/2 in human BT474 cells assessed as reduction in EGF-induced phosphorylation of ERK1/2 level up to 1 uM preincubated for 24 hrs followed by EGF addition and measured after 30 mins by Western blot analysis. The assay is classed as cell-based.
Assay [14] has the same target. In words: Inhibition of ERK1/2 in human MDA-MB-468 cells assessed as reduction in EGF-induced phosphorylation of ERK1/2 level up to 0.5 uM preincubated for 24 hrs followed by EGF addition and measured after 30 mins by Western blot analysis. It counts as cell-based.
The target is the same in assay [15]. In words: Inhibition of ERK1/2 in human MCF7 cells assessed as reduction in EGF-induced phosphorylation of ERK1/2 at Thr202/Tyr204 residues up to 3 uM preincubated for 1 hrs followed by EGF addition and measured after 30 mins by AlphaScreen analysis relative to control. The assay is classed as cell-based.
Assay [16] has the same target. The experiment in a line: Inhibition of ERK1/2 in human BT474 cells assessed as reduction in EGF-induced phosphorylation of ERK1/2 at Thr202/Tyr204 residues up to 2 uM preincubated for 1 hrs followed by EGF addition and measured after 30 mins by AlphaScreen analysis relative to control. It counts as cell-based.
Assay [17] shares this target. In words: Inhibition of ERK1/2 in human MDA-MB-468 cells assessed as reduction in EGF-induced phosphorylation of ERK1/2 at Thr202/Tyr204 residues up to 1 uM preincubated for 1 hrs followed by EGF addition and measured after 30 mins by AlphaScreen analysis relative to control. It counts as cell-based.
Assay [18] has the same target. The experiment in a line: Inhibition of ERK1/2 in human MCF7 cells assessed as reduction in paclitaxel-induced phosphorylation of ERK1/2 at Thr202/Tyr204 residues up to 3 uM preincubated for 1 hrs followed by 1 nM paclitaxel addition and measured after 30 mins by AlphaScreen analysis relative to control. It counts as cell-based.
The target is the same in assay [19]. The experiment in a line: Inhibition of ERK1/2 in human BT474 cells assessed as reduction in paclitaxel-induced phosphorylation of ERK1/2 at Thr202/Tyr204 residues up to 2 uM preincubated for 1 hrs followed by 1 nM paclitaxel addition and measured after 30 mins by AlphaScreen analysis relative to control. The assay is classed as cell-based.
For assay [20] the target is unchanged. The experiment in a line: Inhibition of ERK1/2 in human MDA-MB-468 cells assessed as reduction in paclitaxel-induced phosphorylation of ERK1/2 at Thr202/Tyr204 residues up to 1 uM preincubated for 1 hrs followed by 1 nM paclitaxel addition and measured after 30 mins by AlphaScreen analysis relative to control. The assay is classed as cell-based.
Assay [21] deals with MDA-MB-468. The experiment in a line: Induction of apoptosis in human MDA-MB-468 cells pre-treated with ERK1/2 siRNA at 0.2 uM in presence of 1 nM paclitaxel by Annexin V-phycoerythrin/7-AAD staining based flow cytometric analysis relative to control. The assay is classed as functional. An outline of the steps:
as §3

The subject of assay [22] is BT-474. The experiment in a line: Induction of apoptosis in human BT474 cells pre-treated with ERK1/2 siRNA at 1.5 uM in presence of 2 nM paclitaxel by Annexin V-phycoerythrin/7-AAD staining based flow cytometric analysis relative to control. The assay is classed as functional, cell-based. The method in brief:
as §3

Assay [23] concerns MCF7. In words: Cytotoxicity against human MCF7 cells assessed as reduction in cell viability after 24 hrs by MTT assay. The settings on record: MCF7, 24 h.
For assay [24], the system named is MCF7/PTX. In words: Cytotoxicity against paclitaxel-resistant human MCF7/PTX cells assessed as reduction in cell viability after 24 hrs by MTT assay. The assay is classed as functional, cell-based. The method in brief: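 MTT viability after 24 h exposure. MCF-7/PTX cells were derived from MCF-7 by three months of culture in rising paclitaxel (0.4 to 6.0 nM). Cells grew in RPMI with 10% FBS at 37 °C, 5% CO2. Compounds were dissolved in DMSO, 0.5% final. At least three independent experiments.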

The subject of assay [25] is MCF7/PTX. The experiment in a line: Induction of apoptosis in paclitaxel-resistant human MCF7/PTX cells at 3 uM after 24 hrs by Annexin V-phycoerythrin/7-AAD staining based flow cytometric analysis relative to control. It counts as functional. An outline of the steps:
as §2

For assay [26], the system named is MCF7. The experiment in a line: Induction of apoptosis in human MCF7 cells at 3 uM after 24 hrs by Annexin V-phycoerythrin/7-AAD staining based flow cytometric analysis relative to control. It counts as functional. An outline of the steps: as §2
The target of assay [27] is T1, Mitogen-activated protein kinase; ERK1/ERK2 (Homo sapiens). The experiment in a line: Inhibition of ERK1/2 in paclitaxel-resistant human MCF7/PTX cells assessed as reduction in paclitaxel-induced phosphorylation of ERK1/2 at Thr202/Tyr204 residues up to 3 uM preincubated for 1 hrs followed by 1 nM paclitaxel addition and measured after 30 mins by AlphaScreen analysis. It counts as cell-based.

The subject of assay [28] is MCF7/PTX. In words: Potentiation of paclitaxel-induced apoptosis in paclitaxel-resistant human MCF7/PTX cells at 2 uM after 24 hrs by Annexin V-phycoerythrin/7-AAD staining based flow cytometric analysis. The assay is classed as functional, cell-based. An outline of the steps: as §2

T1 sequence (P27361 whole entry, looked up): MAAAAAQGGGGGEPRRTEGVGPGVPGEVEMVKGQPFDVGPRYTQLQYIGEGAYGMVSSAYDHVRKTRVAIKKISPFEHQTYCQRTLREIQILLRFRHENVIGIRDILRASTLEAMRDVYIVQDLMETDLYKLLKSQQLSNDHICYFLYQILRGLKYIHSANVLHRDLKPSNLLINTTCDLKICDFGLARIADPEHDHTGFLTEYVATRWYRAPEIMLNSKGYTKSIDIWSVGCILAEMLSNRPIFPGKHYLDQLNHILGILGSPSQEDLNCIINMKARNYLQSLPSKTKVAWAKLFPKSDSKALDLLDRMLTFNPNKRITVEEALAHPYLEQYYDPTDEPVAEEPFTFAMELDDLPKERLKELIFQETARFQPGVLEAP
T1 sequence (P28482 whole entry, looked up): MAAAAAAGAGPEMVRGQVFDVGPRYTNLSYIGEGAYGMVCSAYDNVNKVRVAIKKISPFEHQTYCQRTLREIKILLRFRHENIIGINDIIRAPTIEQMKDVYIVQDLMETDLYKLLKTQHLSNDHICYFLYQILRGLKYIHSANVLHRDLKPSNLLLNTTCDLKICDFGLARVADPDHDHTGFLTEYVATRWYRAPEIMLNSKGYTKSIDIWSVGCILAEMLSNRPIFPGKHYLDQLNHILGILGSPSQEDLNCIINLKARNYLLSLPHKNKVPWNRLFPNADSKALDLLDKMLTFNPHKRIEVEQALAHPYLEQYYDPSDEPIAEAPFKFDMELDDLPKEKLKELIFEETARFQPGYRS

With `CC(=O)O[C@H]1C(=O)[C@@]2(C)[C@H]([C@H](OC(=O)c3ccccc3)[C@]3(O)C[C@H](OC(=O)[C@H](O)[C@@H](NC(=O)c4ccccc4)c4ccccc4)C(C)=C1C3(C)C)[C@]1(OC(C)=O)CO[C@@H]1C[C@@H]2O` [PACLITAXEL], the Activity with MCF7 [1], with BT-474 [2] and in the assay on MDA-MB-468 [3] was 10 - 15% each time.

Turning to `CC1=CC(=O)c2c(O)cccc2C1=O` [PLUMBAGIN], the CI in the assay on MDA-MB-468 [4] is 0.5 - 1; in the assay with BT-474 [5], 0.6; with MCF7 [6], 0.9. Besides, the Activity in the assay with MCF7 [7] turned out to be 10%; in the assay on BT-474 [8] it was 15%; with MDA-MB-468 [10], 20%; in the assay with MDA-MB-468 [11], 35%; in the assay on MDA-MB-468 [21] it was 25%; in the assay with MCF7/PTX [25] it was 20%. Moreover, the Activity in the assay with MCF7 [26] amounted to 20%. Moreover, the outcome with MCF7 [9], with BT-474 [22] and in the assay with MCF7/PTX [28] was Active. In addition, the inhibition result in [12], in [13], in [14], in assay [15], in [16] and in assay [17] was “Active” throughout. Also, the inhibition result in assay [18], in [19], in assay [20] and in assay [27] was “Active” throughout. Moreover, the IC50 in the assay with MCF7 [23] and in the assay with MCF7/PTX [24] was 3.5 µM in each case.

Usually IC50 stands for the concentration needed to halve the response being measured.
